From PubChem BioAssay AID651943 (The Scripps Research Institute Molecular Screening Center, 2012)
Calls of active or inactive are those of the source.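 The calls were made as follows: active = bacterial viability inhibition with half-maximal concentration IC50 at or below 10 µM; inactive = the rest.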

tested on: E. coli V66 growth, OD600 absorbance, 18 h; assay: bacterial growth inhibition, late-stage follow-up, counter-screen for AddAB helicase-nuclease inhibitor project, absorbance, dose response, round 2 (AID 651943)
How it was run: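 System: uninfected E. coli strain V66, RecBCD+ / Control set: ciprofloxacin 0.95 µg/mL as high control, DMSO as low control / Schedule: 18 h compound exposure, 37 °C / Technique: optical density by absorbance at 600 nm / Replicates: triplicate wells per compound concentration / Dosing: 10 concentrations, 1:3 steps, highest 118.6 µM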

| Compound | IC50 |
| --- | --- |
| CCn1cc(C(=O)O)c(=O)c2cnc(N3CCN(C(=S)Nc4cccc(C(F)(F)F)c4)CC3)nc21 | 34.4 µM (inactive) |
| CCn1cc(C(=O)O)c(=O)c2cnc(N3CCN(C(=S)NC(=O)c4cccc(C)c4)CC3)nc21 | > 39.5 µM (inactive) |
| CCn1cc(C(=O)O)c(=O)c2cnc(N3CCN(C(=S)Nc4ccccc4F)CC3)nc21 | > 119 µM (inactive) |
| CCn1cc(C(=O)O)c(=O)c2cnc(N3CCN(C(=S)Nc4ccc(Cl)cc4)CC3)nc21 | > 39.5 µM (inactive) |
| CCn1cc(C(=O)O)c(=O)c2cnc(N3CCN(C(=S)NCc4ccccc4)CC3)nc21 | > 119 µM (inactive) |
| CCn1cc(C(=O)O)c(=O)c2cnc(N3CCN(C(=S)Nc4ccccc4OC)CC3)nc21 | > 119 µM (inactive) |
